Reference: paper PMC6287896 (Anti-Cancer Drugs, 2018)

Legend:
[1] = Dose-response: serum markers of organ function; type: in vivo, mouse
Summary of the method: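 Mice were dosed intravenously with vehicle or 50, 100 or 200 mg/kg test compound (six per group). They were euthanised by CO2 with cervical dislocation at 6 or 18 h, and blood and tissue were collected. Serum AST, GGT, CRP and troponin I were measured by colorimetric assays to assess liver, kidney and heart function. Tissues were examined for gross pathology.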

[2] = Acute toxicity, oral up and down procedure; type: in vivo, mouse; conditions: 2000 mg/kg, monitored 48 h, repeated twice on other animals
[3] = tested on: DU-145 prostate carcinoma cells; experiment: DU-145 xenografts in athymic nude mice; type: in vivo, mouse; conditions: 30 days
DU-145 cells = experiment: WST-1 assay for cell viability and cytotoxicity; type: cell-based, human; conditions: 23.4 mmol/l, 4 day incubation, read up to 8 h, P≤0.01
Tissue levels = type: in vivo; conditions: mouse heart, liver, kidney, brain; up to 24 h; i.v. and oral
Summary of the method: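 After intravenous or oral dosing, liver, kidney, heart and brain were collected at sacrifice. Tissue was homogenised in ice-cold 0.1% acetic acid (10 ml/g) and centrifuged. Acetonitrile/methanol was added to the supernatant, followed by vortexing, centrifugation, evaporation and reconstitution in 0.1% acetic acid. Samples were quantified by LC–MS/MS (SRM 240.100→110.054) against spiked blank-tissue calibrants.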

PC-3 cells = experiment: WST-1 assay for cell viability and cytotoxicity; type: cell-based, human; conditions: 23.4 mmol/l, 4 day incubation, read up to 8 h, P≤0.01
[4] = Plasma pharmacokinetics and bioavailability after intravenous and oral dosing; type: in vivo; conditions: mouse, other: oral gavage and intravenous bolus
Summary of the method: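 Mice were dosed by intravenous bolus or oral gavage, with plasma sampled over 24 h and one sacrifice per time point. Plasma was protein-precipitated with acetonitrile/methanol, evaporated and reconstituted in 0.1% acetic acid. Quantitation was by C18 UHPLC–tandem MS with heated ESI and positive-mode SRM (240.100→110.054), against spiked mouse plasma calibrants. Half-life was taken from concentration–time profiles.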

Plasma stability = type: in vitro ADME; conditions: over 2 h
Summary of the method: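 Human plasma was spiked with test compound and incubated separately at 25 and 37°C. Drug levels were measured over 120 min.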

[5] = intravenous 50, 100 or 200 mg/kg, 6 or 18 h

C[C@@H]1C[C@@H](n2cnc(C(N)=O)c2N)[C@H](O)[C@H]1O [ICA-1s, 5-amino-1-((1R,2S,3S,4R)-2,3-dihydroxy-4-methylcyclopentyl)-1H-imidazole-4-carboxamide]
serum CRP versus control ([1]; intravenous 200 mg/kg, 6 h after treatment, P=0.033): significant rise
serum AST versus control [1, 5]: no significant difference
serum GGT versus control [1, 5]: no significant difference
serum troponin I versus control [1, 5]: no significant difference
serum CRP versus control, all other readings ([1]; intravenous 50, 100 or 200 mg/kg, 6 or 18 h, other than 200 mg/kg at 6 h): no significant difference
acute toxicity outcome at highest dose of the UDP [2]: survived with no observable adverse reaction
average tumor size of treated xenografts ([3]; 100 mg/kg subcutaneous daily, untreated 156.4 mm^2): 76.8 mm^2
tumor growth rate relative to untreated tumors ([3]; DU-145 xenografts, treated vs untreated): almost half the rate
in-vitro cytotoxicity (WST-1, absorbance at 450 nm) (DU-145 cells): significant cytotoxicity
accumulation in major organs (tissue levels) (Tissue levels): did not appear to indicate accumulation
in-vitro cytotoxicity (WST-1, absorbance at 450 nm) (PC-3 cells): significant cytotoxicity
half-life [4]: 5.7 h
stability in human plasma (Plasma stability; 25°C (ambient)): stable
stability in human plasma (Plasma stability; 37°C): stable
